Data taken from ChEMBL document CHEMBL1145994, “CCR2: characterization of the antagonist binding site from a combined receptor modeling/mutagenesis approach” (J Med Chem, 2003).
The source made the active and inactive calls. The rule behind the calls is not given here.

What was measured:
[1] = biological target: C-C chemokine receptor type 2 (Homo sapiens, UniProt P41597, H121A); test: Binding affinity of compound (10 uM) towards H121A receptor variant (mutant CCR2 receptor) using radioligand [125I]MCP-1 in HEK 293 cells; assay type: cell-based, HEK293
[2] = system: T1, C-C chemokine receptor type 2 (Homo sapiens), P41597 [E291Q]; test: Binding affinity of compound (10 uM) towards E291Q receptor variant (mutant CCR2 receptor) using radioligand [125I]MCP-1 in HEK 293 cells; Inactive; assay type: cell-based; conditions: HEK293
T1 sequence (whole entry): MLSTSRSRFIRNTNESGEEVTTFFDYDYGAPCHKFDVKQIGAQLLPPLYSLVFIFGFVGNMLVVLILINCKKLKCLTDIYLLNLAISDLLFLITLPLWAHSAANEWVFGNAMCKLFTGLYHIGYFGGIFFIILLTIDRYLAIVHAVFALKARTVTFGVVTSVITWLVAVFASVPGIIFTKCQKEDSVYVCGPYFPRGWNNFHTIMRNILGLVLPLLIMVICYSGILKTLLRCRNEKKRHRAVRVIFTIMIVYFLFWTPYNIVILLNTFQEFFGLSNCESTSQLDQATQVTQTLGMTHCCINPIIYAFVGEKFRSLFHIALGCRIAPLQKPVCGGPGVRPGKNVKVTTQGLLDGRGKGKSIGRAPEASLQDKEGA
How it was run: (§1)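 Wild-type or point-mutant CCR2 cDNA in pcDNA3.1 transiently transfected into HEK-293T cells at 50–80% confluence, with a co-transfected human G-protein plasmid cocktail. Membranes harvested 48 h later by sonication and differential centrifugation.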

[3] = biological target: C-C chemokine receptor type 2 (Homo sapiens, UniProt P41597, T290A); test: Binding affinity of compound (10 uM) towards T290A receptor variant (mutant CCR2 receptor) using radioligand [125I]MCP-1 in HEK 293 cells; assay type: cell-based, HEK293
How it was run: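 HEK 293 cells transiently transfected with point-mutated human CCR2 (lipofectAMINE Plus, with a human G-protein plasmid cocktail). Membranes were harvested 48 h later in HEPES pH 7/sucrose/EDTA with protease inhibitors.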

[4] = biological target: T2, C-C chemokine receptor type 2 (Homo sapiens, UniProt P41597); test: Inhibition of chemotaxis by C-C chemokine receptor type 2 antagonist in human monocytes was measured in the presence 1 nM MCP-1; assay type: functional, cell-based
How it was run: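 Human monocyte chemotaxis driven by 1 nM MCP-1 as agonist. Antagonist added from a 10 mM DMSO stock, final 10 nM to 10 μM; vehicle control included. Values reported as pKb.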
Target sequence in this assay (P41597 whole entry, looked up): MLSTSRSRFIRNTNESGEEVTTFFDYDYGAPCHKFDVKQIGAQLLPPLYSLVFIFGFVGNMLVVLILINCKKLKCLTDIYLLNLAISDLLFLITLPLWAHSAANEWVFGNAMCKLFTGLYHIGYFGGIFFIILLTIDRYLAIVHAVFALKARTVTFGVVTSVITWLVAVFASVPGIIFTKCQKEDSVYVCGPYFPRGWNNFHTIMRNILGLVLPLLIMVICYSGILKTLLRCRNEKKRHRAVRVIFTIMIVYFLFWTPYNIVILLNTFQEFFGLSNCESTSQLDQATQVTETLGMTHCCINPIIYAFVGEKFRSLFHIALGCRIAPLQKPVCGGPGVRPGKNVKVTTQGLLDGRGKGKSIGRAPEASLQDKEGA

[5] = biological target: C-C chemokine receptor type 2 (Homo sapiens, UniProt P41597, H121A/T292A); test: Binding affinity of compound (10 uM) towards H121A/T292A receptor variant (double mutant CCR2 receptor) using radioligand [125I]MCP-1 in HEK 293 cells; assay type: cell-based, HEK293; how it was run: as §1
[6] = biological target: C-C chemokine receptor type 2 (Homo sapiens, UniProt P41597, D284A); test: Binding affinity of compound (10 uM) towards D284A receptor variant (mutant CCR2 receptor) using radioligand [125I]MCP-1 in HEK 293 cells; assay type: cell-based, HEK293
[7] = biological target: C-C chemokine receptor type 2 (Homo sapiens, UniProt P41597, T292A); test: Binding affinity of compound (10 uM) towards T292A receptor variant (mutant CCR2 receptor) using radioligand [125I]MCP-1 in HEK 293 cells; assay type: cell-based, HEK293
[8] = biological target: C-C chemokine receptor type 2 (Homo sapiens, UniProt P41597, Q288A); test: Binding affinity of compound (10 uM) towards Q288A receptor variant (mutant CCR2 receptor) using radioligand [125I]MCP-1 in HEK 293 cells; assay type: cell-based, HEK293
[9] = biological target: C-C chemokine receptor type 2 (Homo sapiens, UniProt P41597, H121F); test: Binding affinity of compound (10 uM) towards H121F receptor variant (mutant CCR2 receptor) using radioligand [125I]MCP-1 in HEK 293 cells; assay type: cell-based, HEK293
[10] = biological target: C-C chemokine receptor type 2 (Homo sapiens, UniProt P41597, Y49F); test: Binding affinity of compound (10 uM) towards Y49F receptor variant (mutant CCR2 receptor) using radioligand [125I]MCP-1 in HEK 293 cells; assay type: cell-based, HEK293
[11] = biological target: T2, C-C chemokine receptor type 2; test: Binding affinity of compound (10 uM) towards WT receptor variant (mutant C-C chemokine receptor type 2) using radioligand [125I]MCP-1 in HEK 293 cells; assay type: cell-based; conditions: hek293
Target sequence in this assay (P41597 whole entry, looked up, change not shown): as the sequence (P41597 whole entry, looked up) above

[12] = biological target: T2, C-C chemokine receptor type 2; test: Binding affinity of compound (10 uM) towards […] receptor variant (mutant CCR2 receptor) using radioligand [125I]MCP-1 in HEK 293 cells; assay type: cell-based, HEK293; how it was run: as §1
Target sequence in this assay (P41597 whole entry, looked up, change not shown): as the sequence (P41597 whole entry, looked up) above

[13] = biological target: T2, C-C chemokine receptor type 2; conditions: HEK293
Target sequence in this assay (P41597 whole entry, looked up): as above

[14] = biological target: T2, C-C chemokine receptor type 2; conditions: HEK293; remark: listed apart in the source
Target sequence in this assay (P41597 whole entry, looked up): as above

[15] = system: T1, C-C chemokine receptor type 2 (Homo sapiens), P41597 [E291Q]; conditions: HEK293
[16] = biological target: C-C chemokine receptor type 2 (Homo sapiens, UniProt P41597, E291Q); test: Binding affinity of compound (10 uM) towards E291Q receptor variant (mutant CCR2 receptor) using radioligand [125I]MCP-1 in HEK 293 cells; assay type: cell-based, HEK293; how it was run: as §1
[17] = biological target: T2, C-C chemokine receptor type 2; test: Binding affinity of compound (10 uM) towards Y210A-292A receptor variant (double mutant CCR2 receptor) using radioligand [125I]MCP-1 in HEK 293 cells; Inactive; assay type: cell-based; conditions: HEK293; how it was run: as §1
Target sequence in this assay (P41597 whole entry, looked up): as above

[18] = biological target: T2, C-C chemokine receptor type 2; test: Binding displacement of [125I]MCP-1 (0.14 nM) was measured on CHO cell membranes expressing human CCR2 (C-C chemokine receptor type 2)
Target sequence in this assay (P41597 whole entry): as the sequence (P41597 whole entry, looked up) above

[19] = biological target: T2, C-C chemokine receptor type 2; test: Inhibitory activity against C-C chemokine receptor type 2 (antagonist activity); assay type: functional
Target sequence in this assay (P41597 whole entry): as the sequence (P41597 whole entry, looked up) above

Sequence of C-C chemokine receptor type 2 (Homo sapiens, UniProt P41597, H121F) (P41597 whole entry H121F): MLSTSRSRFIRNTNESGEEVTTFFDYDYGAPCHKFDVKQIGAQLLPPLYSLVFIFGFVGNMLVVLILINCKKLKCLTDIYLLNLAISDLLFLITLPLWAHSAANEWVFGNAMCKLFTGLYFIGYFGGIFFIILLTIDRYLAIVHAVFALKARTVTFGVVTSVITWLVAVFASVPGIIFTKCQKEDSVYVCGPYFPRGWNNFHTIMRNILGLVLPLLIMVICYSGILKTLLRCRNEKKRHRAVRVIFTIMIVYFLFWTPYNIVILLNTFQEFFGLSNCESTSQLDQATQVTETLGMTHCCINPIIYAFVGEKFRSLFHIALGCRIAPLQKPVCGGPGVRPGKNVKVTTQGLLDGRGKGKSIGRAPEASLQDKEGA
Sequence of C-C chemokine receptor type 2 (Homo sapiens, UniProt P41597, Y49F) (P41597 whole entry Y49F): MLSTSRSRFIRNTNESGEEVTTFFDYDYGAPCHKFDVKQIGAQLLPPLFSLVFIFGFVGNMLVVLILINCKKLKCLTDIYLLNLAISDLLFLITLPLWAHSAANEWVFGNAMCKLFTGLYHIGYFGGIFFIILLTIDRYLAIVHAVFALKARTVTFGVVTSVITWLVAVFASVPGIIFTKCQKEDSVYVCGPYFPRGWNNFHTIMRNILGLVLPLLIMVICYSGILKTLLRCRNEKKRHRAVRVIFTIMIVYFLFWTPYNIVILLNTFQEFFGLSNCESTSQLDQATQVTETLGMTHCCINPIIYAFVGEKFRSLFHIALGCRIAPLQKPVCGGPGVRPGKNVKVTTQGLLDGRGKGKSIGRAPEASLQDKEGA
Sequence of C-C chemokine receptor type 2 (Homo sapiens, UniProt P41597, T290A) (P41597 whole entry T290A): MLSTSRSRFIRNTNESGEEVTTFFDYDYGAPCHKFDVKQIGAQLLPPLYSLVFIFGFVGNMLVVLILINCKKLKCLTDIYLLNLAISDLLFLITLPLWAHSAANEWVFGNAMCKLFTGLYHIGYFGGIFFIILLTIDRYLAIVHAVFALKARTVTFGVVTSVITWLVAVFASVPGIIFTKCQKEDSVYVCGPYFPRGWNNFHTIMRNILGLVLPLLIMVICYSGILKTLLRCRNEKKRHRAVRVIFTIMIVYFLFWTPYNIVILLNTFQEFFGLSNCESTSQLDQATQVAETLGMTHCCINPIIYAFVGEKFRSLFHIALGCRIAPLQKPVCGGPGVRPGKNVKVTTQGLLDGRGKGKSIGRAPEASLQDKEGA
Sequence of C-C chemokine receptor type 2 (Homo sapiens, UniProt P41597, T292A) (P41597 whole entry T292A): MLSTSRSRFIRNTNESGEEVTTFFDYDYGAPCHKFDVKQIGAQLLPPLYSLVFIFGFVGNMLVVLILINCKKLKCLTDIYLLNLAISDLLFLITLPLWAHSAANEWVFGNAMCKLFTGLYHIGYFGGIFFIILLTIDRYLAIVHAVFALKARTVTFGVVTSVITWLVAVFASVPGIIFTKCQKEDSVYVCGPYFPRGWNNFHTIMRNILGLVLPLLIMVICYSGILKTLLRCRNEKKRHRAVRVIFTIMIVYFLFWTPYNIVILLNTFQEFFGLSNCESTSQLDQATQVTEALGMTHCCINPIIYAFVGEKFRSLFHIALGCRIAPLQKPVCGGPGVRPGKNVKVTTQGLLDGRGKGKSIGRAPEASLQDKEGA
Sequence of C-C chemokine receptor type 2 (Homo sapiens, UniProt P41597, Q288A) (P41597 whole entry Q288A): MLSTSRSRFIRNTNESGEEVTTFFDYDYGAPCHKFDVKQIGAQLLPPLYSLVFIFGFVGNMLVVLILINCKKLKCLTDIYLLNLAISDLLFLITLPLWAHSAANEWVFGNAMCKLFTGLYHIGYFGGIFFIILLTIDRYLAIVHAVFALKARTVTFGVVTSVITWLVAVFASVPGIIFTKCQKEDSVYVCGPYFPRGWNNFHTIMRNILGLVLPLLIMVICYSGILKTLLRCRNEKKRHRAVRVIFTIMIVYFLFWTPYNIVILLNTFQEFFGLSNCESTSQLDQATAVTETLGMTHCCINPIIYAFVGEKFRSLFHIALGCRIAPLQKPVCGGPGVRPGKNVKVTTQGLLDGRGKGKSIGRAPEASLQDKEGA
Sequence of C-C chemokine receptor type 2 (Homo sapiens, UniProt P41597, H121A) (P41597 whole entry H121A): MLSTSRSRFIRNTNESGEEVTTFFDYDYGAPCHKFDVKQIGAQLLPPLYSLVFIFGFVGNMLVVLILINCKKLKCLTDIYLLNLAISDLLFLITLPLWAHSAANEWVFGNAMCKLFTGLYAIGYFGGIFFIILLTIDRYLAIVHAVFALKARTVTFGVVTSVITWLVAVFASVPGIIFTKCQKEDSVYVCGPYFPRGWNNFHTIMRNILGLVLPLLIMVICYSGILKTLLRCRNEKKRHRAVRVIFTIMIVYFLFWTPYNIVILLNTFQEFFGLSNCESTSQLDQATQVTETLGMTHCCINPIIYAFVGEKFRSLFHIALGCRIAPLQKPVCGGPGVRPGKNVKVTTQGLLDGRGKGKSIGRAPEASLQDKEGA
Sequence of C-C chemokine receptor type 2 (Homo sapiens, UniProt P41597, H121A/T292A) (P41597 whole entry H121A/T292A): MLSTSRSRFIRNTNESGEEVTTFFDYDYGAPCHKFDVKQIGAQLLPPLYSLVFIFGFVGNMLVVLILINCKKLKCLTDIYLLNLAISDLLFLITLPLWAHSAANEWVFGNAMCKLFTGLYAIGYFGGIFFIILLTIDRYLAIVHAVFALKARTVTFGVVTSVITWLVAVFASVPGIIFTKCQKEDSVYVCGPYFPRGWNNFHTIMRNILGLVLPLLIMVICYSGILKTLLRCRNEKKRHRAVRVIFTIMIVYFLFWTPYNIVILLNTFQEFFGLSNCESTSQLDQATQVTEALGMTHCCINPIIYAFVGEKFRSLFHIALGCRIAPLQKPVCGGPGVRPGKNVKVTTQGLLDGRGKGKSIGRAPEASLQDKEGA
Sequence of C-C chemokine receptor type 2 (Homo sapiens, UniProt P41597, D284A) (P41597 whole entry D284A): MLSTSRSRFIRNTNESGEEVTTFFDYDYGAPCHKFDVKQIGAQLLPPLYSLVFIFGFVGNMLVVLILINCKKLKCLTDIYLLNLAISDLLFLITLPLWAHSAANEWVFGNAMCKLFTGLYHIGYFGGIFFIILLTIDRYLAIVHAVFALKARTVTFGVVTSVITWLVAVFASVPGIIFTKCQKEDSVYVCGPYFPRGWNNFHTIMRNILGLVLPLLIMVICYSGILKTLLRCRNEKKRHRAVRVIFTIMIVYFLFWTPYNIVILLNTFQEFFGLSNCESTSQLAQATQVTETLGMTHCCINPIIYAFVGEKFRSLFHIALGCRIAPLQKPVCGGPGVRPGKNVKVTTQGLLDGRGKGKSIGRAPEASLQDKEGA

Row | SMILES | Ki [1] [nM] | Log Ki [2] | Ki [3] [nM] | pKb [4] | Ki [5] [nM] | Ki [6] [nM] | Ki [7] [nM] | Ki [8] [nM] | Ki [9] [nM] | Ki [10] [nM] | Log Ki [11] | Ki [12] [nM] | Log Ki [13] | Log Ki [14] | Log Ki [15] | Ki [16] [nM] | Log Ki [17] | Ki [18] [nM] | IC50 [19] [nM]
1 | O=C(/C=C/c1ccc(Cl)c(Cl)c1)NCCCCCN1CCC(c2c[nH]c3ccc(O)cc23)CC1 | 2510 | inactive | 129 | 7.71 | 2090 | 229 | 724 | 170 | 166 | 16.6 | -7 | 562 |  |  |  |  |  |  | 
2 | Cc1ccc2c(c1)C1(CCN(CCc3nc(-c4ccccc4)oc3C)CC1)OC(=O)N2 |  |  |  | 7.57 |  |  |  |  |  |  |  |  | inactive | inactive | inactive |  |  |  | 
3 | Cc1ccc(-c2ccc3c(c2)C=C(C(=O)Nc2ccc(CN(C)C4CCOCC4)cc2)CCC3)cc1 | 302 |  | 105 | 8.63 | 4790 | 589 | 759 | 229 | 24 | 151 | -7.16 | 2570 |  |  |  | 2040 | inactive | 28.8 | 
4 | Cc1ccc(-c2ccc3c(c2)C=C(C(=O)Nc2ccc(C[N+](C)(C)C4CCOCC4)cc2)CCC3)cc1.[Cl-] | 17.8 |  | 21.4 | 9.53 | 182 | 12.6 | 28.8 | 9.77 | 2.63 | 27.5 | -8.16 | 105 |  |  |  | 148 |  | 4.17 | 
5 | Cc1ccc(CN2CC[C@@H](NC(=O)CNC(=O)c3cccc(C(F)(F)F)c3)C2)c(C)c1 | 2570 | inactive |  | 6.4 |  | 724 | 7760 | 316 | 661 | 316 | -6.47 | 1820 |  |  |  |  | inactive | 288 | 54
